{"source": "ChEMBL document CHEMBL1122178", "about": "“N-Methylnalorphine: definition of N-allyl conformation for antagonism at the opiate receptor” (J Med Chem, 1982)", "key": {"[1]": {"molecular_target": "T1, Opioid receptor (Mus musculus) (UniProt P42866+P32300+P33534)", "T1 sequence (P32300 whole entry, looked up)": "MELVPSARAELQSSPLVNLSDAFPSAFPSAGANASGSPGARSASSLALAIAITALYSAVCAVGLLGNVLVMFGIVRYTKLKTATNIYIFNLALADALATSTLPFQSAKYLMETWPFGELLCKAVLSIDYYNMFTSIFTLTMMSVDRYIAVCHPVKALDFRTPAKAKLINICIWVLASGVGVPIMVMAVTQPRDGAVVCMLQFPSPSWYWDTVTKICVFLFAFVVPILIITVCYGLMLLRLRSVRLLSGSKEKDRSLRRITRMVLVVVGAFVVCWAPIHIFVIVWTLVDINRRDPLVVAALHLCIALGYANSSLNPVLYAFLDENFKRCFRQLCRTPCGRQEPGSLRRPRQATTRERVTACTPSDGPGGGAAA", "T1 sequence (P33534 whole entry, looked up)": "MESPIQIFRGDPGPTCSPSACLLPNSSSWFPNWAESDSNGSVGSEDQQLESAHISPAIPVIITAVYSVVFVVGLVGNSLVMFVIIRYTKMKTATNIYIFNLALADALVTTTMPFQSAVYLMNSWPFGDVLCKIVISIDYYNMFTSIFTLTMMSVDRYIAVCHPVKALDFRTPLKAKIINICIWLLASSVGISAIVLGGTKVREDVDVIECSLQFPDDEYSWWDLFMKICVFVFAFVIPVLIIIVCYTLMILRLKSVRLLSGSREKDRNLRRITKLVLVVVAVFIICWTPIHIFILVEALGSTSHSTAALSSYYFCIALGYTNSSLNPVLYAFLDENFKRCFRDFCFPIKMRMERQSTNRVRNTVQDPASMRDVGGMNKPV", "T1 sequence (P42866 whole entry, looked up)": "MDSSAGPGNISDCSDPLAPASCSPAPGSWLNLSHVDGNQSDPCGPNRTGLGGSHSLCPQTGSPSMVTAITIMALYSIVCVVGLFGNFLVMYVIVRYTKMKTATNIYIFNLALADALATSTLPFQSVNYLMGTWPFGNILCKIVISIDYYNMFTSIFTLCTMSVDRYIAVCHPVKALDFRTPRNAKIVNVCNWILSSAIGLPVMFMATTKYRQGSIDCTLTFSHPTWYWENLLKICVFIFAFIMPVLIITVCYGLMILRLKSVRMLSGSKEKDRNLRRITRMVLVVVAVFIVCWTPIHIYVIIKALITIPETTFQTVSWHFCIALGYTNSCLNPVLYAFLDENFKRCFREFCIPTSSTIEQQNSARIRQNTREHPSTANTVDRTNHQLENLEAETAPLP", "assay": "Opioid receptors antagonist potency in reversing the effects of normorphine was determined in mouse isolated vas deferens", "assay_type": "functional, tissue-based"}, "[2]": {"molecular_target": "T1, Opioid receptor (Mus musculus)", "assay": "Opioid receptors antagonist potency in reversing the effects of Met5E was determined in mouse isolated vas deferens", "assay_type": "functional, tissue-based", "summary_of_the_method": "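Electrically stimulated mouse isolated vas deferens. Antagonism is measured against agonist-induced effects, with Met⁵-enkephalin as the δ agonist. Antagonist potency is expressed as pA₂.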"}, "Opioid receptor [3]": {"molecular_target": "T2, Opioid receptor (Mus musculus, UniProt P42866+P32300+P33534)", "assay": "Concentration required to inhibit the stereospecific [3H]diprenorphine binding Opioid receptors in the absence of sodium(Na+) was determined in mouse isolated vas deferens", "assay_type": "protein assay"}, "Opioid receptor [4]": {"molecular_target": "T2, Opioid receptor", "assay": "Concentration required to inhibit the stereospecific [3H]diprenorphine binding Opioid receptors in the presence of sodium(Na+) was determined in mouse isolated vas deferens", "assay_type": "protein assay"}}, "data": [{"smiles": "C=CCN1CC[C@]23c4c5ccc(O)c4O[C@H]2[C@@H](O)C=C[C@H]3[C@H]1C5", "values": [{"measurement": "Concentration", "setting": "[1]", "result": 22.4, "unit": "nM"}, {"measurement": "Concentration", "setting": "[2]", "result": 0.286, "unit": "µM"}]}, {"smiles": "C=CC[N+]1(C)CC[C@]23c4c5ccc(O)c4O[C@H]2[C@@H](O)C=CC3[C@H]1C5.[I-]", "note": "(stereo in doubt; A)", "values": [{"measurement": "IC50", "setting": "Opioid receptor [3]", "result": 8.5, "unit": "µM"}, {"measurement": "IC50", "setting": "Opioid receptor [4]", "result": 11.5, "unit": "µM"}]}, {"smiles": "C=CC[N+]1(C)CC[C@]23c4c5ccc(O)c4O[C@H]2[C@@H](O)C=CC3[C@H]1C5", "note": "(stereo in doubt; A)", "values": [{"measurement": "Concentration", "setting": "[1]", "result": 1250, "unit": "nM"}, {"measurement": "Concentration", "setting": "[2]", "result": "> 22", "unit": "µM"}]}, {"smiles": "C=CC[N+]1(C)CC[C@]23c4c5ccc(O)c4O[C@H]2[C@@H](O)C=CC3[C@H]1C5.[I-]", "note": "(stereo in doubt; B)", "values": [{"measurement": "IC50", "setting": "Opioid receptor [3]", "result": 0.44, "unit": "µM"}, {"measurement": "IC50", "setting": "Opioid receptor [4]", "result": 0.51, "unit": "µM"}]}, {"smiles": "C=CC[N+]1(C)CC[C@]23c4c5ccc(O)c4O[C@H]2[C@@H](O)C=CC3[C@H]1C5", "note": "(stereo in doubt; B)", "values": [{"measurement": "Concentration", "setting": "[1]", "result": 59.2, "unit": "nM"}, {"measurement": "Concentration", "setting": "[2]", "result": 4.92, "unit": "µM"}]}]}
